From ChEMBL document CHEMBL2146366, “Discovery of microsomal triglyceride transfer protein (MTP) inhibitors with potential for decreased active metabolite load compared to dirlotapide” (Bioorg Med Chem Lett, 2011)
The source made the active and inactive calls. The calls are words filed in the database; no cut-off is given here.

How the values were obtained:
Rattus norvegicus [1] = assay: Antiobesity activity in high fat diet-induced obese Sprague-Dawley rat assessed as reduction of food intake at 1 mg/kg, po administered daily for 3 days relative to dirlotapide; type: functional; design: scale not given: the % may be the effect or the level left
Outline: (§1)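 Male Sprague–Dawley rats (~300 g, n = 5 per group) were acclimatized for seven days to a high-fat diet (45% kcal from fat). They received three consecutive daily oral gavage doses 1.5 h before the dark cycle. Vehicle was SEDDS:H2O 10:90, with SEDDS made of Miglyol 812 10%, triacetin 30%, polysorbate 80 20% and Capmul MCM 30%. Food intake was recorded during dosing, and liver TG was measured afterwards, both against vehicle.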

Rattus norvegicus [2] = assay: Antiobesity activity in high fat diet-induced obese Sprague-Dawley rat assessed as reduction of food intake at 30 mg/kg, po qd for 7 days relative to control; type: functional; design: scale not given: the % may be the effect or the level left
Outline: (§2)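 Seven-day rat study: once-daily oral dosing at 3, 10 or 30 mg/kg, with 1, 3 and 100 mg/kg also used for one series. Compounds were given as spray-dried dispersions in hydroxypropylmethylcellulose acetate succinate. Food intake, body weight, liver TG and serum ALT were measured against vehicle. Systemic exposure was reported as AUC (ng h/mL). Significance versus vehicle was set at P ≤ 0.05.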

Rattus norvegicus [3] = assay: Antiobesity activity in high fat diet-induced obese Sprague-Dawley rat assessed as reduction of food intake at 30 mg/kg, po administered daily for 3 days relative to control; type: functional; design: scale not given: the % may be the effect or the level left; outline: as §1
Rattus norvegicus [4] = assay: Antiobesity activity in high fat diet-induced obese Sprague-Dawley rat assessed as reduction in body weight at 1 mg/kg, po administered daily for 3 days relative to dirlotapide; type: functional; design: scale not given: the % may be the effect or the level left
Rattus norvegicus [5] = assay: Antiobesity activity in high fat diet-induced obese Sprague-Dawley rat assessed as reduction in body weight at 30 mg/kg, po administered daily for 3 days relative to control; type: functional; design: scale not given: the % may be the effect or the level left
Rattus norvegicus [6] = assay: Antiobesity activity in high fat diet-induced obese Sprague-Dawley rat assessed as reduction of food intake at 3 mg/kg, po administered daily for 3 days relative to dirlotapide; type: functional; design: scale not given: the % may be the effect or the level left; outline: as §1
Rattus norvegicus [7] = assay: Antiobesity activity in high fat diet-induced obese Sprague-Dawley rat assessed as triglyceride accumulation in liver at 1 mg/kg, po administered daily for 3 days relative to control; type: functional, organism-based; design: dose 1 mg/kg; outline: as §1
Canis familiaris [8] = assay: Drug metabolism in beagle dog assessed as formation of 2-(2'-(6-(2-((4-fluorobenzyl)(methyl)amino)-2-oxo-1-phenylethylcarbamoyl)quinolin-2-ylcarbamoyl)biphenyl-4-yl)-2-methylpropanoic acid at 2.5 mg/kg, po administered as single dose; type: ADME, organism-based, Canis lupus familiaris; design: dose 2.5 mg/kg, route oral; conditions: in vivo
[9] = AUC in high fat diet-induced obese Sprague-Dawley rat at 30 mg/kg, po qd for 7 days; type: ADME, organism-based; design: dose 30 mg/kg, route oral; conditions: plasma; outline: as §2
[10] = Fraction unbound in human HepG2 cells by equilibrium dialysis; type: ADME, cell-based
Outline: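 Protein binding was measured by equilibrium dialysis under the conditions of the apoB secretion assay in human HepG2 cells, to give unbound fraction.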

Rattus norvegicus [11] = assay: Antiobesity activity in high fat diet-induced obese Sprague-Dawley rat assessed as reduction of food intake at 30 mg/kg, po administered daily for 3 days relative to dirlotapide; type: functional; design: scale not given: the % may be the effect or the level left; outline: as §1
Rattus norvegicus [12] = assay: Antiobesity activity in high fat diet-induced obese Sprague-Dawley rat assessed as reduction in body weight at 100 mg/kg, po administered daily for 3 days relative to control; type: functional; design: scale not given: the % may be the effect or the level left
Rattus norvegicus [13] = assay: Antiobesity activity in high fat diet-induced obese Sprague-Dawley rat assessed as reduction of triglyceride accumulation in liver at 3 mg/kg, po qd for 7 days relative to control; type: functional; design: scale not given: the % may be the effect or the level left; outline: as §2
Rattus norvegicus [14] = assay: Antiobesity activity in high fat diet-induced obese Sprague-Dawley rat assessed as reduction in body weight at 10 mg/kg, po administered with 25% SDD formulation daily for 3 days relative to control; type: functional; design: scale not given: the % may be the effect or the level left
Canis familiaris [15] = assay: Drug metabolism in beagle dog assessed as formation of 2-(4'-tert-butylbiphenyl-2-ylcarboxamido)-N-(2-(methylamino)-2-oxo-1-phenylethyl)quinoline-6-carboxamide at 2.5 mg/kg, po administered as single dose; type: ADME, organism-based, Canis lupus familiaris; design: dose 2.5 mg/kg, route oral; conditions: in vivo
Rattus norvegicus [16] = assay: Antiobesity activity in high fat diet-induced obese Sprague-Dawley rat assessed as reduction of triglyceride accumulation in liver at 10 mg/kg, po administered daily for 3 days relative to dirlotapide; type: functional; design: scale not given: the % may be the effect or the level left; outline: as §1
Rattus norvegicus [17] = assay: Antiobesity activity in high fat diet-induced obese Sprague-Dawley rat assessed as reduction of triglyceride accumulation in liver at 10 mg/kg, po qd for 7 days relative to control; type: functional; design: scale not given: the % may be the effect or the level left; outline: as §2
[18] = Oral bioavailability in beagle dog at 2.5 mg/kg; type: ADME, organism-based, Canis lupus familiaris; conditions: in vivo
Rattus norvegicus [19] = assay: Antiobesity activity in high fat diet-induced obese Sprague-Dawley rat assessed as reduction in body weight at 30 mg/kg, po administered daily for 3 days relative to dirlotapide; type: functional; design: scale not given: the % may be the effect or the level left
Rattus norvegicus [20] = assay: Antiobesity activity in high fat diet-induced obese Sprague-Dawley rat assessed as reduction of body weight at 10 mg/kg, po qd for 7 days relative to control; type: functional; design: scale not given: the % may be the effect or the level left; outline: as §2
Canis familiaris [21] = assay: Drug metabolism in beagle dog assessed as formation of N-(2-((4-fluorobenzyl)(methyl)amino)-2-oxo-1-phenylethyl)-2-(4'-(1-hydroxy-2-methylpropan-2-yl)biphenyl-2-ylcarboxamido)quinoline-6-carboxamide at 2.5 mg/kg, po administered as single dose; type: ADME, organism-based, Canis lupus familiaris; design: dose 2.5 mg/kg, route oral; conditions: in vivo
Rattus norvegicus [22] = assay: Antiobesity activity in high fat diet-induced obese Sprague-Dawley rat assessed as reduction of food intake at 100 mg/kg, po administered daily for 3 days relative to dirlotapide; type: functional; design: scale not given: the % may be the effect or the level left; outline: as §1
Rattus norvegicus [23] = assay: Antiobesity activity in high fat diet-induced obese Sprague-Dawley rat assessed as reduction of triglyceride accumulation in liver at 10 mg/kg, po administered daily for 3 days relative to control; type: functional; outline: as §1

CN(Cc1ccc(F)cc1)C(=O)[C@@H](NC(=O)c1ccc2nc(NC(=O)c3ccccc3-c3ccc(C(C)(C)C)cc3)ccc2c1)c1ccccc1
Activity (Rattus norvegicus [1]): 5%
Activity (Rattus norvegicus [2]): 48%
Activity (Rattus norvegicus [3]): 41%
Activity (Rattus norvegicus [4]): 25%
Activity (Rattus norvegicus [5]): 89%
Activity (Rattus norvegicus [6]): 6%
Activity (Rattus norvegicus [7]): inactive
Drug metabolism (Canis familiaris [8]): Active
AUC at 168 h [9]: 65 ng·h/mL
fraction unbound [10]: 0.00063
Activity (Rattus norvegicus [11]): 37%
Activity (Rattus norvegicus [12]): 107%
Activity (Rattus norvegicus [13]): 43%
Activity (Rattus norvegicus [14]): 96%
Drug metabolism (Canis familiaris [15]): Active
Activity (Rattus norvegicus [16]): 120%
Activity (Rattus norvegicus [17]): 219%
bioavailability [18]: < 3%
Activity (Rattus norvegicus [19]): 75%
Activity (Rattus norvegicus [20]): 255%
Drug metabolism (Canis familiaris [21]): Active
Activity (Rattus norvegicus [22]): 35%
Activity (Rattus norvegicus [23]): inactive
